Only some compounds are listed: those with a hit (about 2.9% of all), similar ones and a draw of the others.
CHO-K1 Ca ag: counter-screen for M1 agonists: effect in parental CHO-K1 cells; Fluo-8 calcium fluorescence; scaled to maximal ATP response, vehicle zero; activation, % at 3 µM; 0.48% of 360,000 active; AID 602248; in the data active means activation above about 15%;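 further: untransfected CHO-K1 host cells lacking M1 receptor as counterscreen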
OX1R antag-1: human HCRTR1 antagonism; O43613; 0.43% of 330,000 active; AID 434989; CHO/OX1R cells, Fluo-8 calcium fluorescence, orexin A; inhibition, % at 5 µM;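 active means inhibition above its plate's threshold, mean inhibition of all tested compounds on the plate plus 3 SD, cut at about 37% in these data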;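 further: 0% = orexin A challenge wells and 100% = SB-334867-A antagonist wells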
Target sequence (O43613 whole entry, looked up): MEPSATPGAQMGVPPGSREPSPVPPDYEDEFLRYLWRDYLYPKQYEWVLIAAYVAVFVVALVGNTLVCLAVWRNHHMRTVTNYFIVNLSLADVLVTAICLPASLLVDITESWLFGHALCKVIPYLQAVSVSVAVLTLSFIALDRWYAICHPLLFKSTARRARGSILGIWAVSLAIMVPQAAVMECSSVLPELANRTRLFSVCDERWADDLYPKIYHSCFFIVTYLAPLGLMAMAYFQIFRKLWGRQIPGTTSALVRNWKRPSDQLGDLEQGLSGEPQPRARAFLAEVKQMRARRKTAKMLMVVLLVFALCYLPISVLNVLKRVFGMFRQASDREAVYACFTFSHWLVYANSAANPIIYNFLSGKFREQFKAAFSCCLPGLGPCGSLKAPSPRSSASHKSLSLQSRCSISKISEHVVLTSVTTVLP
CHO parental Ca: counter-screen: ATP calcium response change in parental CHO cells; parental CHO-K1, ATP-induced calcium, Fluo-8 fluorescence; inhibition, % at 5.6 µM; 0.63% of 330,000 active;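 active means inhibition above that plate's mean sample inhibition plus 3 SD, cut at about 26% in these data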;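 further: 0% = ATP-challenged DMSO wells and 100% = DMSO wells without ATP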
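Assay system: parental CHO cells; Read-out basis: percent inhibition of ATP-evoked calcium rise, normalized to controls; Benchmarks: ATP and no-ATP DMSO wells; Compound dosing: single nominal dose of 5.6 µM per compound; Signal: Fluo-8 calcium dye fluorescence; Also added: ATP as calcium-mobilizing challenge; Repeats: singlicate.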
CHO-K1 Ca antag: nonselective inhibitor or artifact in parental CHO-K1 cells; ATP-induced calcium, Fluo-8 fluorescence; inhibition, % at 3 µM; 0.6% of 360,000 active; AID 602250;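 active means inhibition above a per-plate cutoff, the plate's mean sample inhibition plus 3 SD, cut at about 24% in these data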;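 further: 0% = DMSO plus EC80 ATP and 100% = DMSO alone without ATP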
OX1R antag-2: antagonists of human orexin 1 receptor (OX1R) | O43613 | inhibition, % at 6.6 µM | OX1R-expressing cells, FRET antagonist read-out | 1.8% of 330,000 active; in the data active means inhibition mostly above about 38%, no sharp cut-off; inactive means mostly below about 40%;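 further: 0% = agonist challenge alone and 100% = reference antagonist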
M1 PAM parental: nonselective activator or artifact in parental CHO-K1 calcium assay | ATP EC20, Fluo-8 calcium fluorescence; 0% at ATP EC20, 100% at ATP max | AID 602247 | 0.02% of 360,000 active | activation, % at 3 µM;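 active means activation above the run cutoff, the mean activation of all test compounds plus 3 SD, cut at about 40% in these data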;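 further: peak over basal fluorescence ratio in a 140 s read after ATP addition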
OX1R HTRF confirm: OX1R (human) antagonism, HTRF confirmed | shares compounds with OX1R antag-2 | OX1R-expressing cells, HTRF antagonist assay | inhibition, % at 6.6 µM | 49% of 1,800 active | AID 492964; in the data active means inhibition above about 55%;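 further: CHO cells expressing OX1R stimulated with orexin A at about EC80; 0% = agonist challenge alone and 100% = reference antagonist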
CHO-K1 HTRF: signal in parental CHO-K1 cells, OX1R antagonist counter-screen; 48% of 1,800 active; inhibition, % at 6.6 µM; HTRF counterscreen; AID 493232; shares compounds with OX1R antag-2; in the data active means inhibition above about 17%;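 further: 0% = agonist challenge with vehicle and 100% = vehicle alone without agonist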
* hit, by the source's call; · = not tested or not shown; + = active, no number.

SMILES	CHO-K1 Ca ag	OX1R antag-1	CHO parental Ca	CHO-K1 Ca antag	OX1R antag-2	M1 PAM parental	OX1R HTRF confirm	CHO-K1 HTRF
CN1CCN(c2cccc3c2C(=O)c2ccccc2C3=O)CC1	0.2	·	·	-16.8	·	8.9	·	·
CN1CC=C2C(C#N)=C(N)C(C#N)(C#N)C(c3ccncc3)C2C1 (centres undefined)	0.2	-2.0	1.0	10.3	102.0*	-8.6	18.3	24.0*
COc1cccc(CNC(=O)CCC(=O)N2C[C@H]3C[C@H](C2)c2cccc(=O)n2C3)c1OC	0.2	-5.6	-3.4	4.7	12.2	9.2	·	·
O=C1NC(=O)N(c2ccc3c(c2)OCO3)C(=O)/C1=C/c1ccc(N2CCCC2)o1	8.1	-1.9	1.7	5.9	92.2*	6.6	46.4	74.9*
CC(=NCc1ccco1)c1c(O)n(-c2ccc(Cl)cc2)c(=O)[nH]c1=O	1.4	-20.5	-10.8	-15.1	13.3	24.9	·	·
CCCCn1c(=O)c(C(=O)Nc2ncccc2C)c(O)c2ccccc21	0.0	-18.6	-11.3	1.4	-1.4	-1.5	·	·
O=C1C(=O)c2ccccc2-c2ccccc21	3.2	3.7	-17.7	-1.5	105.5*	11.2	60.5*	28.6*
CCn1nc(-c2ccccc2)nc2c(=O)n(C)c(=O)nc1-2	2.6	-13.8	-6.7	10.7	+	-3.5	101.7*	95.0*
CN1CCN(c2ccc([N+](=O)[O-])c3no[n+]([O-])c23)CC1	12.6	12.9	22.1	-1.1	77.0*	-1.2	74.1*	106.5*
CCCC1=C(C(=O)OCC)C2(C(=O)Nc3ccccc32)C(C#N)=C(N)O1 (centres undefined)	0.1	-4.1	-6.5	1.3	10.7	-1.2	·	·
O=P(Nc1ccccc1)(Oc1ccccc1)Oc1ccccc1	7.0	-7.2	-7.8	-3.0	26.8	12.8	·	·
O=S(=O)(NC1CN2CCC1CC2)c1ccc(Cl)cc1 (centres undefined)	1.0	-4.1	-1.8	-7.8	8.5	-10.6	·	·
CCOc1cc(CNCCc2c[nH]c3ccccc23)cc(Cl)c1OC	15.0	-36.7	-17.0	-2.7	104.9*	8.7	17.1	3.2
CC(C)(C)N1Cc2ccccc2C1=N	0.9	2.3	9.4	-8.3	2.0	24.0	·	·
CCCCn1nc(C)c(C(=O)O)c1Cl	1.4	-20.0	-5.0	-3.0	6.8	24.6	·	·
O=C1C(=O)c2cccc3cccc1c23	-0.3	-2.5	-6.9	-6.2	101.0*	2.7	30.8	41.9*
CN(C)c1ccc2c(c1)N=C(c1ccco1)OP2(=S)N1CCOCC1 (centres undefined)	0.2	-13.1	-15.4	-16.8	-3.2	9.9	·	·
Cc1nc2c(=O)n(C)c(=O)nc-2n(C)n1	5.3	2.2	-7.5	-9.4	+	21.2	84.0*	99.9*
O=C(O)C1C2CCC(O2)C1C(=O)NC1CCCCC1 (centres undefined)	1.5	-12.1	-0.3	-5.6	10.5	21.2	·	·
Cn1c(O)c(N=Nc2ccc(S(=O)(=O)N3CCOCC3)cc2)c(=O)n(C)c1=O	0.8	3.4	-9.7	-17.5	85.6*	26.4	50.1	73.8*
CCOC(=O)c1c(N)n(CCCOC(=O)c2ccco2)c2nc3ccccc3nc12	0.8	-10.7	-6.4	-2.6	82.8*	-2.0	35.5	22.5*
CN1Cc2cnnn2-c2ccccc2C1c1ccccc1 (centres undefined)	0.0	·	·	-4.2	·	3.1	·	·

Source: PubChem BioAssay (The Scripps Research Institute Molecular Screening Center)
